Experimental data of several laboratories.
Compare with care: the assays were run in different laboratories.
Target: Phosphatidylinositol 4-phosphate 3-kinase C2 domain-containing subunit beta (PIK3C2B, Homo sapiens, UniProt O00750)

Cc1nc(NC(=O)N2CCC[C@H]2C(N)=O)sc1-c1ccnc(C(C)(C)C(F)(F)F)c1 — remaining binding (binding, competition with immobilised ligand; 10 µM): 4%
Cc1cnn2ncc(-c3ccnc(N(C)C)n3)c2c1 — remaining binding (binding; 1 µM): 100%
COc1ncc2cc3ccccc3nc2c1C#N — remaining binding (cell-free assay, competition with immobilised ligand; 5 µM): 100%
F[C@@H]1CCN(c2nccc(-c3cnn4ncccc34)n2)C1 — remaining binding (binding; 1 µM): 85%
O=C(NCCCN1CCOCC1)c1ccc(Nc2nccc(-c3cc4ccccc4s3)n2)cc1 — remaining binding (binding, competition with immobilised ligand; 1 µM): 92%
O=C(N[C@H]1CCCCC/C=C\C2C[C@@]2(C(=O)O)NC(=O)[C@@H]2C[C@@H](Oc3ccncc3)CN2C1=O)OC1CCCC1 (stereo partly drawn) — remaining binding (binding, competition with immobilised ligand; 1 µM): 84%
N#Cc1ccccc1CSc1nnc2c(n1)[nH]c1ccccc12 — remaining binding (binding, competition with immobilised ligand; 10 µM): 95%
O=C(NCC1CCOCC1)c1n[nH]cc1NC(=O)c1c(F)cccc1F — remaining binding (binding, competition with immobilised ligand; 1 µM): 100%
O=C(c1ccc(Nc2nccc(-c3cc4ccccc4s3)n2)cc1)N1CCC(N2CCCC2)CC1 — remaining binding (binding, competition with immobilised ligand; 1 µM): 99%
CN(c1ccnc(CNc2nc(Nc3ccc4c(c3)CC(=O)N4)ncc2C(F)(F)F)n1)S(C)(=O)=O — remaining binding (cell-free assay, competition with immobilised ligand; 1 µM): 79%
CN(C)c1nccc(-c2cnn3ncccc23)n1 — remaining binding (binding; 1 µM): 100%
COc1cnc(Nc2cccc(S(N)(=O)=O)c2)nc1N1CCN(c2ccccc2)C(=O)C1 — remaining binding (binding, competition with immobilised ligand; 1 µM): 97%
Nc1ncc2c(n1)-c1c([nH]c3ccc(C#CC4CC4)cc13)CCCC2 — remaining binding (binding, competition with immobilised ligand; 1 µM): 89%
Cc1nccc(COC(=O)N2C[C@@H]3[C@@H](CNC(=O)c4ccc5[nH]nnc5c4)[C@@H]3C2)n1 — remaining binding (cell-free assay, competition with immobilised ligand; 1 µM): 97%
Cc1cnc(Nc2ccc(C(=O)N3CCC(N4CCCC4)CC3)cc2)nc1-c1cc2ccccc2s1 — remaining binding (binding, competition with immobilised ligand; 1 µM): 99%
CN(C)c1nccc(-c2cnc3ncccn23)n1 — remaining binding (binding; 1 µM): 57%
C[C@@H](c1cccc(C#N)c1)n1cc(Cl)cc(C(N)=O)c1=N — remaining binding (cell-free assay, competition with immobilised ligand; 1 µM): 96%
COc1ccnn2ncc(-c3ccnc(N(C)C)n3)c12 — remaining binding (binding; 1 µM): 100%
Nc1cnc(N2CCc3cc(S(=O)(=O)Nc4c(F)cc(Cl)cc4F)cc(N4CCCC4=O)c32)nc1 — remaining binding (cell-free assay, competition with immobilised ligand; 1 µM): 83%
N[C@@H]1CCN(c2nccc(-c3cnn4ncccc34)n2)C1 — remaining binding (binding; 1 µM): 100%
O=C(Nc1cnc(Oc2ccc(F)cc2)nc1)N1CCc2ncccc2[C@@H]1c1ccc(F)cc1 — remaining binding (cell-free assay, competition with immobilised ligand; 1 µM): 95%
CC(C)(C)c1ccc(-c2nc(CBr)nn2-c2cccc(O)c2)cc1 — remaining binding (cell-free assay, competition with immobilised ligand; 10 µM): 60%
O=C(Nc1cccnn1)N1CCC(=Cc2cccc(Oc3ccc(C(F)(F)F)cn3)c2)CC1 — remaining binding (cell-free assay, competition with immobilised ligand; 1 µM): 91%
CC1CCCN1c1nccc(-c2cnn3ncccc23)n1 (stereo not drawn) — remaining binding (binding; 1 µM): 100%
